Each molecule was assayed against T1, fMet-Leu-Phe receptor (Homo sapiens, UniProt P21462) (assay: Inhibitory activity against human formylpeptide receptor (FPR) of human leukemia HL-60 cells). Settings: not given.
T1 sequence (P21462 whole entry): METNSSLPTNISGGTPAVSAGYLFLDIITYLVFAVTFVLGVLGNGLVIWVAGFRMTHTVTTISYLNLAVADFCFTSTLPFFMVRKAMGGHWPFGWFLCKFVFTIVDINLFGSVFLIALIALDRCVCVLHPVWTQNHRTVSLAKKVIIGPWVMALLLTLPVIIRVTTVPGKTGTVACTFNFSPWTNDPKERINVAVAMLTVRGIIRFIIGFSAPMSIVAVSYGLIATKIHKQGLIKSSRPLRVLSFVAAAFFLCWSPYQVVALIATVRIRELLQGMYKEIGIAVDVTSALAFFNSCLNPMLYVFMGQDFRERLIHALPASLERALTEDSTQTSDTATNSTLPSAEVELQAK
Assay type: cell-based
Outline: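 HL-60 cells differentiated 48 h with 0.2 mM dibutyryl cAMP, washed, then treated with 5 μM cytochalasin B (5–10 min, 37 °C). Stimulated 10 min with 30 nM f-MLF. N-acetyl-β-D-glucosaminidase release read at 410 nm on p-nitrophenyl substrate after spontaneous-release subtraction. Duplicate wells; IC20/IC50 as mean ± SD of independent experiments.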
Molecule `CC/C=C/C[C@@H](C)[C@@H](O)[C@H]1C(=O)N[C@@H](CC)C(=O)N(C)CC(=O)N(C)[C@@H](CC(C)C)C(=O)N[C@@H](C(C)C)C(=O)N(C)[C@@H](CC(C)C)C(=O)N[C@@H](C)C(=O)N[C@H](CCCCN)C(=O)N(C)[C@@H](CC(C)C)C(=O)N(C)[C@@H](CC(C)C)C(=O)N(C)[C@@H](C(C)C)C(=O)N1C` has an IC50 of 6.3 µM.
Molecule `C/C=C/C[C@@H](C)[C@@H](O)[C@H]1C(=O)N[C@@H](CC)C(=O)N(C)CC(=O)N(C)[C@@H](CC(C)C)C(=O)N[C@@H](C(C)C)C(=O)N(C)[C@@H](CC(C)C)C(=O)N[C@@H](C)C(=O)N[C@H](C)C(=O)N(C)[C@@H](CC(C)C)C(=O)N(C)[C@@H](CC(C)C)C(=O)N(C)[C@@H](C)C(=O)N1C` has an IC50 of 2.52 µM.
Work on `C/C=C/C[C@@H](C)[C@@H](O)[C@H]1C(=O)N[C@@H]([C@@H](C)O)C(=O)N(C)CC(=O)N(C)[C@@H](CC(C)C)C(=O)N[C@@H](CC(C)C)C(=O)N(C)[C@@H](CC(C)C)C(=O)N[C@@H](C)C(=O)N[C@](O)(C(C)C)C(=O)N(C)[C@@H](CC(C)C)C(=O)N[C@@H](CC(C)C)C(=O)N(C)[C@@H](C(C)C)C(=O)N1C` yielded an IC50 of 0.57 µM.
`C/C=C/C[C@@H](C)[C@@H](O)[C@H]1C(=O)N[C@@H](CC)C(=O)N(C)CC(=O)N(C)[C@@H](CC(C)C)C(=O)N[C@@H](C(C)C)C(=O)N(C)[C@@H](CC(C)C)C(=O)N[C@@H](C)C(=O)N[C@H](C)C(=O)N[C@@H](CC(C)C)C(=O)N(C)[C@@H](CC(C)C)C(=O)N(C)[C@@H](C(C)C)C(=O)N1C` gave an IC50 of 3 µM.
Molecule `CC(C)C[C@H]1C(=O)N[C@@H](C(C)C)C(=O)N(C)[C@@H](CC(C)C)C(=O)N[C@@H](C)C(=O)N[C@H](C)C(=O)N(C)[C@@H](CC(C)C)C(=O)N(C)[C@@H](CC(C)C)C(=O)N(C)[C@@H](C(C)C)C(=O)N(C)[C@@H](CC(C)C)C(=O)N[C@@H](C(C)C)C(=O)N(C)CC(=O)N1C` has an IC50 greater than 10 µM.
Work on `C/C=C/C[C@@H](C)[C@@H](O)[C@H]1C(=O)N[C@@H](C)C(=O)N(C)CC(=O)N(C)[C@@H](CC(C)C)C(=O)N[C@@H](C(C)C)C(=O)N(C)[C@@H](CC(C)C)C(=O)N[C@@H](C)C(=O)N[C@H](C)C(=O)N(C)[C@@H](CC(C)C)C(=O)N[C@@H](CC(C)C)C(=O)N(C)[C@@H](C(C)C)C(=O)N1C` yielded an IC50 of 2.2 µM.
`CC/C=C/C[C@@H](C)[C@@H](O)[C@H]1C(=O)N[C@@H](CC)C(=O)N(C)CC(=O)N(C)[C@@H](C(C)C)C(=O)N[C@@H](C(C)C)C(=O)N(C)[C@@H](CC(C)C)C(=O)N[C@@H](C)C(=O)N[C@H](C)C(=O)N(C)[C@@H](CC(C)C)C(=O)N(C)[C@@H](CC(C)C)C(=O)N(C)[C@@H](C(C)C)C(=O)N1C` gave an IC50 greater than 5 µM.
For `C/C=C/C[C@@H](C)[C@@H](O)[C@H]1C(=O)N[C@@H]([C@@H](C)O)C(=O)N(C)CC(=O)N(C)[C@@H](CC(C)C)C(=O)N[C@@H](C(C)C)C(=O)N(C)[C@@H](CC(C)C)C(=O)N[C@@H](C)C(=O)N[C@H](C)C(=O)N(C)[C@@H](CC(C)C)C(=O)N[C@@H](CC(C)C)C(=O)N(C)[C@@H](C(C)C)C(=O)N1C`, the IC50 was greater than 3 µM.
With `CC/C=C/C[C@@H](C)[C@@H](O)[C@H]1C(=O)N[C@@H]([C@@H](C)O)C(=O)N(C)CC(=O)N(C)[C@@H](CC(C)C)C(=O)N[C@@H](C(C)C)C(=O)N(C)[C@@H](CC(C)C)C(=O)N[C@@H](C)C(=O)N[C@H](C)C(=O)N(C)[C@@H](CC(C)C)C(=O)N(C)[C@@H](CC(C)C)C(=O)N(C)[C@@H](C(C)C)C(=O)N1C` the IC50 was greater than 10 µM.
`CC[C@@H]1NC(=O)[C@H](CC2CCCCC2)N(C)C(=O)[C@H](C(C)C)N(C)C(=O)[C@H](CC(C)C)N(C)C(=O)[C@H](CC(C)C)N(C)C(=O)[C@@H](C)NC(=O)[C@H](C)NC(=O)[C@H](CC(C)C)N(C)C(=O)[C@H](C(C)C)NC(=O)[C@H](CC(C)C)N(C)C(=O)CN(C)C1=O` gave an IC50 of 6.33 µM.
`CC(C)C[C@@H]1NC(=O)[C@H](CC(C)C)N(C)C(=O)[C@@](O)(C(C)C)NC(=O)[C@H](C)NC(=O)[C@H](CC(C)C)N(C)C(=O)[C@H](CC(C)C)NC(=O)[C@H](CC(C)C)N(C)C(=O)CN(C)C(=O)[C@H]([C@@H](C)O)NC(=O)[C@H]([C@H](O)[C@H](C)C/C=C/CO)N(C)C(=O)[C@H](C(C)C)N(C)C1=O` was tested, and the IC50 was 1.48 µM.
`CCCCCC[C@H]1C(=O)N[C@@H](CC)C(=O)N(C)CC(=O)N(C)[C@@H](CC(C)C)C(=O)N[C@@H](C(C)C)C(=O)N(C)[C@@H](CC(C)C)C(=O)N[C@@H](C)C(=O)N[C@H](C)C(=O)N(C)[C@@H](CC(C)C)C(=O)N(C)[C@@H](CC(C)C)C(=O)N(C)[C@@H](C(C)C)C(=O)N1C` was tested, and the IC50 was greater than 10 µM.
In the case of `C/C=C/C[C@@H](C)[C@@H](O)[C@H]1C(=O)N[C@@H]([C@@H](C)O)C(=O)N(C)CC(=O)N(C)[C@@H](CC(C)C)C(=O)N[C@@H]([C@@H](C)CC)C(=O)N(C)[C@@H](CC(C)C)C(=O)N[C@@H](C)C(=O)N[C@](O)(C(C)C)C(=O)N(C)[C@@H](CC(C)C)C(=O)N[C@@H](CC(C)C)C(=O)N(C)[C@@H](C(C)C)C(=O)N1C`, the IC50 is reported as 0.75 µM.
Molecule `C/C=C/C[C@@H](C)[C@@H](O)[C@H]1C(=O)N[C@@H](CCC)C(=O)N(C)CC(=O)N(C)[C@@H](CC(C)C)C(=O)N[C@@H](C(C)C)C(=O)N(C)[C@@H](CC(C)C)C(=O)N[C@@H](C)C(=O)N[C@H](C)C(=O)N[C@@H](CC(C)C)C(=O)N(C)[C@@H](CC(C)C)C(=O)N(C)[C@@H](C(C)C)C(=O)N1C` has an IC50 greater than 10 µM.
Work on `C/C=C/C[C@@H](C)[C@@H](O)[C@H]1C(=O)N[C@@H]([C@@H](C)O)C(=O)N(C)CC(=O)N(C)[C@@H](CC(C)C)C(=O)N[C@@H](C(C)C)C(=O)N(C)[C@@H](CC(C)C)C(=O)N[C@@H](C)C(=O)N[C@H](C)C(=O)N(C)[C@@H](CC(C)C)C(=O)N(C)[C@@H](CC(C)C)C(=O)N[C@@H](C(C)C)C(=O)N1C` yielded an IC50 greater than 10 µM.
`C/C=C/C[C@@H](C)[C@@H](O)[C@H]1C(=O)N[C@@H]([C@@H](C)O)C(=O)N(C)CC(=O)N(C)[C@@H](CC(C)C)C(=O)N[C@@H](C(C)C)C(=O)N(C)[C@@H](CC(C)C)C(=O)N[C@@H](C)C(=O)N[C@](O)(C(C)C)C(=O)N(C)[C@@H](CC(C)C)C(=O)N[C@@H](CC(C)C)C(=O)N(C)[C@@H](C(C)C)C(=O)N1C` gave an IC50 of 2.5 µM.
With `C/C=C/C[C@@H](C)[C@@H](O)[C@H]1C(=O)N[C@@H](CC)C(=O)NCC(=O)N(C)[C@@H](CC(C)C)C(=O)N[C@@H](C(C)C)C(=O)N(C)[C@@H](CC(C)C)C(=O)N[C@@H](C)C(=O)N[C@H](CO)C(=O)N(C)[C@@H](CC(C)C)C(=O)N(C)[C@@H](CC(C)C)C(=O)N(C)[C@@H](C(C)C)C(=O)N1C` the IC50 was greater than 5 µM.
Work on `CCC[C@@H]1NC(=O)[C@H](CC(C)C)N(C)C(=O)[C@H](C(C)C)N(C)C(=O)[C@H](CC(C)C)N(C)C(=O)[C@H](CC(C)C)N(C)C(=O)[C@@H](C)NC(=O)[C@H](C)NC(=O)[C@H](CC(C)C)N(C)C(=O)[C@H](C(C)C)NC(=O)[C@H](CC(C)C)N(C)C(=O)CN(C)C1=O` yielded an IC50 greater than 10 µM.
For `CC/C=C/C[C@@H](C)[C@@H](O)[C@H]1C(=O)N[C@@H](CC)C(=O)N(C)CC(=O)N(C)[C@@H](CC(C)(C)O)C(=O)N[C@@H](C(C)C)C(=O)N(C)[C@@H](CC(C)C)C(=O)N[C@@H](C)C(=O)N[C@H](C)C(=O)N(C)[C@@H](CC(C)C)C(=O)N(C)[C@@H](CC(C)C)C(=O)N(C)[C@@H](C(C)C)C(=O)N1C`, the IC50 was greater than 10 µM.

Same assay, conditions: hl-60
In the case of `C/C=C/C[C@@H](C)[C@@H](O)[C@H]1C(=O)N[C@@H](CC)C(=O)N(C)CC(=O)N(C)[C@@H](CC(C)C)C(=O)N[C@@H](C(C)C)C(=O)N(C)[C@@H](CC(C)C)C(=O)N[C@@H](C)C(=O)N[C@H](C)C(=O)N(C)[C@@H](CC(C)C)C(=O)N(C)[C@@H](CC(C)C)C(=O)N(C)[C@@H]([C@@H](C)CC)C(=O)N1C`, the IC50 is reported as greater than 10 µM.
